From ChEMBL document CHEMBL4138104, “Indole carboxylic acid esters of melampomagnolide B are potent anticancer agents against both hematological and solid tumor cells” (Eur J Med Chem, 2017)
The source made the active and inactive calls. No cut-off for these calls is given here.

Legend:
[1] = test system: SR; experiment: Growth inhibition of human SR cells incubated for 48 hrs by sulforhodamine B assay; assay type: functional
Summary of the method: (§1)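 NCI-60 screen run at NCI. Cells grown in RPMI medium with 5% FBS and 2 mM L-glutamine, plated at 5,000–40,000 cells/well, and preincubated 24 h at 37 °C. Time-zero plates were TCA-fixed. Compounds came from DMSO stocks and were tested at five concentrations from 10^-4 to 10^-8 M for 48 h. Cells were then TCA-fixed, stained with 0.4% SRB, and OD read at 515 nm. GI50 is the concentration giving a 50% reduction in net protein increase versus control.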

[2] = test system: EKVX; experiment: Growth inhibition of human EKVX cells incubated for 48 hrs by sulforhodamine B assay; assay type: functional
Summary of the method: (§2)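 NCI-60 screen. Compounds were dosed at five concentrations spanning 10^-4 to 10^-8 M for 48 h at 37 °C. Cells were TCA-fixed, stained with 0.4% SRB and read at 515 nm against time-zero and vehicle controls. GI50 is the concentration giving a 50% reduction in net protein increase.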

[3] = test system: HOP-62; experiment: Growth inhibition of human HOP62 cells incubated for 48 hrs by sulforhodamine B assay; assay type: functional; settings: HOP-62, 48 h; summary of the method: as §2
[4] = test system: COLO 205; experiment: Growth inhibition of human COLO205 cells incubated for 48 hrs by sulforhodamine B assay; assay type: functional; settings: COLO 205, 48 h; summary of the method: as §2
[5] = test system: SW-620; experiment: Growth inhibition of human SW620 cells incubated for 48 hrs by sulforhodamine B assay; assay type: functional; settings: SW-620, 48 h; summary of the method: as §1
[6] = test system: SNB-75; experiment: Growth inhibition of human SNB75 cells incubated for 48 hrs by sulforhodamine B assay; assay type: functional; settings: SNB-75, 48 h; summary of the method: as §1
[7] = test system: M14; experiment: Growth inhibition of human M14 cells incubated for 48 hrs by sulforhodamine B assay; assay type: functional; settings: M14, 48 h; summary of the method: as §2
[8] = test system: MDA-MB-435; experiment: Growth inhibition of human MDA-MB-435 cells incubated for 48 hrs by sulforhodamine B assay; assay type: functional; settings: MDA-MB-435, 48 h; summary of the method: as §2
[9] = test system: SK-MEL-2; experiment: Growth inhibition of human SK-MEL-2 cells incubated for 48 hrs by sulforhodamine B assay; assay type: functional; settings: SK-MEL-2, 48 h; summary of the method: as §2
[10] = test system: SK-MEL-5; experiment: Growth inhibition of human SK-MEL-5 cells incubated for 48 hrs by sulforhodamine B assay; assay type: functional; settings: SK-MEL-5, 48 h; summary of the method: as §2
[11] = test system: IGROV-1; experiment: Growth inhibition of human IGROV1 cells incubated for 48 hrs by sulforhodamine B assay; assay type: functional; settings: IGROV-1, 48 h; summary of the method: as §2
[12] = test system: OVCAR-3; experiment: Growth inhibition of human OVCAR3 cells incubated for 48 hrs by sulforhodamine B assay; assay type: functional; settings: OVCAR-3, 48 h; summary of the method: as §2
[13] = test system: OVCAR-4; experiment: Growth inhibition of human OVCAR4 cells incubated for 48 hrs by sulforhodamine B assay; assay type: functional; settings: OVCAR-4, 48 h; summary of the method: as §2
[14] = test system: 786-0; experiment: Growth inhibition of human 786-0 cells incubated for 48 hrs by sulforhodamine B assay; assay type: functional; settings: 786-0, 48 h; summary of the method: as §2
[15] = test system: ACHN; experiment: Growth inhibition of human ACHN cells incubated for 48 hrs by sulforhodamine B assay; assay type: functional; summary of the method: as §2
[16] = test system: TK-10; experiment: Growth inhibition of human TK10 cells incubated for 48 hrs by sulforhodamine B assay; assay type: functional; settings: TK-10, 48 h; summary of the method: as §1
[17] = test system: PC-3; experiment: Growth inhibition of human PC3 cells incubated for 48 hrs by sulforhodamine B assay; assay type: functional; settings: PC-3, 48 h; summary of the method: as §2
[18] = test system: DU-145; experiment: Growth inhibition of human DU145 cells incubated for 48 hrs by sulforhodamine B assay; assay type: functional; settings: DU-145, 48 h; summary of the method: as §2
[19] = test system: MDA-MB-231; experiment: Growth inhibition of human MDA-MB-231/ATCC cells incubated for 48 hrs by sulforhodamine B assay; assay type: functional; settings: MDA-MB-231, 48 h; summary of the method: as §2
[20] = test system: Hs-578T; experiment: Growth inhibition of human Hs 578T cells incubated for 48 hrs by sulforhodamine B assay; assay type: functional; summary of the method: as §2
[21] = test system: BT-549; experiment: Growth inhibition of human BT549 cells incubated for 48 hrs by sulforhodamine B assay; assay type: functional; settings: BT-549, 48 h; summary of the method: as §2
[22] = test system: T47D; experiment: Growth inhibition of human T47D cells incubated for 48 hrs by sulforhodamine B assay; assay type: functional; summary of the method: as §1
[23] = test system: MDA-MB-468; experiment: Growth inhibition of human MDA-MB-468 cells incubated for 48 hrs by sulforhodamine B assay; assay type: functional; settings: MDA-MB-468, 48 h; summary of the method: as §2
[24] = Induction of apoptosis in AML01 cells isolated from acute myelogenous leukemia patient after 24 hrs by annexin V/7-AAD/propidium iodide staining-based flow cytometric method; assay type: functional, cell-based; settings: Homo sapiens, AML01, 24 h
Summary of the method: (§3)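 Primary AML specimens from consenting patients were Ficoll-separated and some were cryopreserved. Cells were held 1 h in serum-free IMDM with 20% BIT 9500, LDL and beta-mercaptoethanol before drug. Drugs were diluted from DMSO stock into PBS, final DMSO ≤0.5%. Dosing was 0.5–10 μM for 24 h. Annexin V/7-AAD flow cytometry scored double-negative (non-apoptotic) cells, normalized to vehicle, in triplicate, and EC50 came from dose-response curves.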

[25] = Induction of apoptosis in AML02 cells isolated from acute myelogenous leukemia patient after 24 hrs by annexin V/7-AAD/propidium iodide staining-based flow cytometric method; assay type: functional, cell-based; settings: Homo sapiens; summary of the method: as §3
[26] = Induction of apoptosis in AML03 cells isolated from acute myelogenous leukemia patient after 24 hrs by annexin V/7-AAD/propidium iodide staining-based flow cytometric method; assay type: functional, cell-based; settings: Homo sapiens; summary of the method: as §3
[27] = Induction of apoptosis in AML04 cells isolated from acute myelogenous leukemia patient after 24 hrs by annexin V/7-AAD/propidium iodide staining-based flow cytometric method; assay type: functional, cell-based; settings: Homo sapiens; summary of the method: as §3
[28] = Potency index, ratio of PTL EC50 to compound EC50 for human M9-ENL1 cells; assay type: functional
Summary of the method: (§4)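 M9-ENL1 AML cells, derived by MLL-ENL transduction of human blood cells, were plated at 10^6 cells/mL in alpha-MEM with 5% human plasma, 20% FBS, SCF, IL-3, IL-7 and FLT3 ligand. Exposure was 24 h. Non-apoptotic (Annexin V/7-AAD double-negative) fraction was normalized to vehicle, in triplicate, to give EC50. PTL and MMB were run as reference controls.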

[29] = Potency index, ratio of melampomagnolide-B EC50 to compound EC50 for human M9-ENL1 cells; assay type: functional; summary of the method: as §4
[30] = organism: Rattus norvegicus; experiment: Induction of necrosis in rat 9LSF cells at 20 uM after 48 hrs by microscopic analysis; assay type: functional, cell-based
Summary of the method: (§5)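 Rat 9L-SF gliosarcoma cells were grown in DMEM/F12 with 10% iron-supplemented calf serum at 37 °C under 5% CO2. Treatment was applied to 50% confluent monolayers. Cell detachment and necrosis were scored visually by microscopy.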

[31] = organism: Rattus norvegicus; experiment: Induction of cell detachment in rat 9LSF cells at 20 uM after 48 hrs by microscopic analysis; assay type: functional, cell-based; summary of the method: as §5
[32] = test system: CAKI-1; experiment: Growth inhibition of human Caki1 cells incubated for 48 hrs by sulforhodamine B assay; assay type: functional; settings: CAKI-1, 48 h; summary of the method: as §2
[33] = Solubility of the compound in water; assay type: physicochemical; settings: buffer
[34] = organism: Rattus norvegicus; experiment: Inhibition of colony formation of rat 9LSF cells at 5 to 20 uM after 48 hrs by colony formation assay; assay type: functional
Summary of the method: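 9L-SF cells were seeded in 60 mm dishes to reach 50% confluence (6.65×10^4 cells/cm²) after 24 h. They were treated 48 h with drug serially diluted from DMSO stock (max 0.05% DMSO), then rinsed, trypsinized, counted and seeded in triplicate flasks for colonies. Lethally irradiated (25 Gy) feeders kept density at 2,000 cells/cm². Survival was normalized to control plating efficiency, with three experiments.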

| Structure (SMILES) | GI50 [1] [nM] | GI50 [2] [nM] | GI50 [3] [nM] | GI50 [4] [nM] | GI50 [5] [nM] | GI50 [6] [nM] | GI50 [7] [nM] | GI50 [8] [nM] | GI50 [9] [nM] | GI50 [10] [nM] | GI50 [11] [nM] | GI50 [14] [nM] | GI50 [15] [nM] | GI50 [16] [nM] | GI50 [17] [nM] | GI50 [18] [nM] | GI50 [19] [nM] | GI50 [21] [nM] | GI50 [22] [nM] | GI50 [23] [nM] | further results |
| --- | --- | --- | --- | --- | --- | --- | --- | --- | --- | --- | --- | --- | --- | --- | --- | --- | --- | --- | --- | --- | --- |
| C=C1C(=O)O[C@@H]2[C@H]3O[C@]3(C)CC/C=C(/COC(=O)/C=C/c3c[nH]c4ccccc34)CC[C@@H]12 | 270 | 230 | 820 | 220 | 180 | 170 | 220 | 220 | 200 | 200 | 220 | 220 | 200 | 270 | 320 | 390 | 170 | 170 | 200 | 190 | GI50 [12]: 170 nM; GI50 [13]: 200 nM; GI50 [20]: 350 nM; EC50 [24]: 1300 nM; EC50 [25]: 910 nM; EC50 [26]: 320 nM; EC50 [27]: 1000 nM; Ratio IC50 [28]: 9; Ratio IC50 [29]: >20; Activity [30]: Active; Activity [31]: Active |
| CN(C)CC1C(=O)O[C@@H]2[C@H]3O[C@]3(C)CC/C=C(/COC(=O)c3cc4ccccc4[nH]3)CC[C@@H]12.O=C(O)/C=C/C(=O)O (stereo partly specified) | 1590 | 3360 | 2200 | 1980 | 1700 | 3210 | 1570 | 1280 | 2100 | 1850 | 2070 | 1710 | 670 | 2120 | 2370 | 1490 | 1740 | 1570 | 2110 | 1120 | GI50 [12]: 350 nM; GI50 [13]: 1360 nM; GI50 [32]: 1110 nM; GI50 [20]: 3030 nM; solubility [33]: Soluble |
| C=C1C(=O)O[C@@H]2[C@H]3O[C@]3(C)CC/C=C(/COC(=O)c3cc4ccccc4[nH]3)CC[C@@H]12 | 1080 | – | – | – | 250 | 1010 | 810 | 760 | 1920 | 1260 | – | 370 | 340 | 1390 | 1420 | 1210 | 1140 | < 10 | < 10 | 300 | GI50 [32]: 1080 nM; EC50 [24]: 3500 nM; EC50 [25]: 2700 nM; EC50 [26]: 2900 nM; EC50 [27]: 2200 nM; Ratio IC50 [29]: 2 - 20; inhibition [34]: Active; Activity [30]: Active; Activity [31]: Active |
